PubChem BioAssay
Records with an inconclusive call do not appear.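 The calls were made as follows, unless noted: active = cell viability at or below a set limit in both duplicate runs, the limit being the all-compound median minus 4 SD (cut at about 23% in these data, passing the limit was not always enough); inconclusive = no clear call, values can overlap the other calls; inactive = the rest.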

Assays:
[1] = S. cerevisiae growth inhibition in permissive medium (OD615), pilot counter-assay for S. cerevisiae lifespan shortening project, permissive growth control (AID 705;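 active = growth inhibition above 25% in both replicates, a cutoff set 3 SD above the mean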); settings: OD615, 24 h, at 10 µM, stronger effect = higher value
Method in brief: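 assay system = Saccharomyces cerevisiae strain carrying genetically modified DeaD replicative-lifespan system | technique = absorbance (optical density) at 615 nm | buffer or medium = permissive raffinose/galactose medium | timing = cells pre-grown 4 h, then 24 h compound exposure, 30 °C humidified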

[2] = S. cerevisiae growth inhibition in restrictive medium, OD615, pilot screen, restrictive growth control, yeast lifespan reduction project (AID 706;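 active = growth inhibition above a set limit, 3 SD over mean compound inhibition, in both replicates, cut at about 43% in these data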;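 also: modified DeaD lifespan yeast strain shifted to restrictive glucose medium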); settings: OD615, 48 h, at 10 µM, stronger effect = higher value
Method in brief: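 System: modified S. cerevisiae. Buffer or medium: CSMM-D glucose medium. Incubation: 4 h pre-growth plus 48 h compound exposure, 30 °C. Detection: absorbance (optical density) measured at 615 nm.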

[3] = doxorubicin toxicity protection in MRP-1 cells – H69AR cells, CellTiter-Glo, duplicate, MRP-1 activator project, pilot screen (AID 807;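 active = viability increase at or above a cutoff of the median across tested compounds plus 3 SD, cut at about 8.5% in these data, passing the limit was not always enough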;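 also: compound pretreatment 18-22 h then 72 h combined with doxorubicin; 0% = doxorubicin alone and 100% = vehicle without doxorubicin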); settings: H69AR viability with doxorubicin, CellTiter-Glo luminescence; at 10 µM; stronger effect = higher value
[4] = viability of HCT116 without oncogenic beta-catenin – human colon tumor cells, pilot screen (AID 823); settings: HCT116 beta-catenin knockout viability, CellTiter-Glo, 60 h; at 10 µM; stronger effect = lower value;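 also: 0% = wells killed by 20 µM Hyamine and 100% = untreated DMSO cell wells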
[5] = viability of PTEN-null HCT116 cells – cell-based, HCT116 clonal line, CellTiter-Glo, pilot screen (AID 824;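 active = viability at or below 27.92% in each of two runs, the all-compound median minus 4 SD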;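 also: 0% = 20 µM Hyamine control and 100% = vehicle cell control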); settings: HCT116 PTEN-deleted viability, 60 h, at 10 µM, stronger effect = lower value
[6] = RAM pathway blockade in budding yeast – dse1pr::URA3 reporter, 5-FOA selection, pilot screen (AID 869;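 active = inhibition over a set limit, the all-compound mean plus 3 SD, in both replicate runs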;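 also: 0% = DMSO wells with no growth and 100% = 10 µM 1-NA-PP1 with full growth; RAM network block rescues cells from 5-FOA so hits raise OD615 growth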); settings: S. cerevisiae dse1pr::URA3 5-FOA growth, OD615, 2 d; at 10 µM; stronger effect = higher value; strain carries analog-sensitive mutant Cbk1 kinase
[7] = RAM signaling pathway blockade in yeast – S. cerevisiae, Pdr1DBD-CYC8 efflux-inhibited sensitized strain, primary screen (AID 1298;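 active = RAM network inhibition above 8.4% in each of two replicates, 3 SD over the compound average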;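 also: 0% = DMSO untreated cells without growth and 100% = 10 µM 1-NA-PP1 full growth; higher means more yeast growth rescued from 5-FOA killing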); settings: S. cerevisiae cbk1-as DSE1-URA3 strain, 5-FOA growth OD615, 2 d; at 50 µM; stronger effect = higher value

COC(=O)c1coc(-c2ccc(C)cc2)c1C(=O)OC
inactive: growth inhibition [1] -4.24% | growth inhibition [2] 2% | viability increase [3] 0.08% | viability [4] 88.6% | viability [5] 95.9% | inhibition [6] 0.11% | RAM network inhibition [7] 3.96%

COc1ccc(CCNC(=O)c2ccco2)cc1
inactive: growth inhibition [1] 13.4% | growth inhibition [2] 8.97% | viability increase [3] -2.79% | viability [4] 107% | viability [5] 91.8% | inhibition [6] 1.58% | RAM network inhibition [7] -1.03%

CCCCNC(=O)C1c2cc(OC)c(OC)cc2C(=O)N(C)C1c1ccc(OC)cc1 (stereo not drawn)
inactive: growth inhibition [1] -7.31% | growth inhibition [2] -7.21% | viability increase [3] -2.49% | viability [4] 92.5% | viability [5] 98.4% | inhibition [6] 1.63% | RAM network inhibition [7] 1.97%

CNc1nc(-c2ccc(Cl)cc2)cs1
inactive: growth inhibition [1] -5.83% | growth inhibition [2] -22.5% | viability increase [3] 0.42% | viability [4] 92.1% | viability [5] 87.8% | inhibition [6] 0.94% | RAM network inhibition [7] 0.43%

Cc1cc(NC(=O)CSCc2nc(-c3cccc(Cl)c3)oc2C)no1
inactive: growth inhibition [1] -12.6% | growth inhibition [2] -5.47% | viability increase [3] 1.25% | viability [4] 94.3% | viability [5] 95.5% | inhibition [6] 1.98% | RAM network inhibition [7] 11.2%

CCN(CCNC(=O)C1CCN(c2nnc(-n3cccc3)s2)CC1)c1ccccc1
inactive: growth inhibition [1] -4.1% | growth inhibition [2] -6.63% | viability increase [3] -3.79% | viability [4] 90.6% | viability [5] 92.7% | inhibition [6] 0.38% | RAM network inhibition [7] 8.71%

Cc1ccc(-c2nc(CS(=O)CC(=O)NCCC(C)C)c(C)o2)cc1 (stereo not drawn)
inactive: growth inhibition [1] -6.7% | growth inhibition [2] -1.91% | viability increase [3] -0.71% | viability [4] 92.2% | viability [5] 95.8% | inhibition [6] 1.14% | RAM network inhibition [7] 3.42%

CCOC(=O)C1C(=O)CC(C)(O)C(C(=O)OCC)C1/C=C/c1ccccc1 (stereo not drawn)
inactive: growth inhibition [1] -4.58% | growth inhibition [2] 2.66% | viability increase [3] -3.71% | viability [4] 94.4% | viability [5] 83.1% | inhibition [6] 0.605% | RAM network inhibition [7] 7.42%

O=C(NCc1cccs1)c1cnc2sccn2c1=O
inactive: growth inhibition [1] -9.93% | growth inhibition [2] 18% | viability increase [3] 0.04% | viability [4] 99.3% | viability [5] 89.9% | inhibition [6] 1.6% | RAM network inhibition [7] 0.36%

Cc1ccc(S(=O)(=O)CNC(=O)c2ccccc2)cc1
inactive: growth inhibition [1] -4.27% | growth inhibition [2] 3.26% | viability increase [3] 1.64% | viability [4] 97.8% | viability [5] 96.8% | inhibition [6] 1.57% | RAM network inhibition [7] 0.51%

O=C(COc1ccccc1)Nc1nnc(-c2ccccc2)o1
inactive: growth inhibition [1] -5.84% | growth inhibition [2] 4.22% | viability increase [3] 0.2% | viability [4] 104% | viability [5] 94.1% | inhibition [6] 1.29% | RAM network inhibition [7] -1.25%

O=C(C1CCCCC1)N1CCN(c2ncccn2)CC1
inactive: growth inhibition [1] -3.77% | growth inhibition [2] -0.05% | viability increase [3] 0.21% | viability [4] 101% | viability [5] 102% | inhibition [6] 1.31% | RAM network inhibition [7] 2.41%

Cc1ccsc1C1C2=C(CC(C)(C)CC2=O)Nc2ncnn21 (stereo not drawn)
inactive: growth inhibition [1] -13.7% | growth inhibition [2] 11.9% | viability increase [3] -4.49% | viability [4] 101% | viability [5] 102% | inhibition [6] 1.98% | RAM network inhibition [7] 4.28%

COc1ccccc1-n1c(SC)nc(O)cc1=O
inactive: growth inhibition [1] 1.24% | growth inhibition [2] -7.61% | viability increase [3] 0.84% | viability [4] 105% | viability [5] 99% | inhibition [6] 2.01% | RAM network inhibition [7] 4.2%
